In ChEMBL document CHEMBL1772988, “(-)-Epigallocatechin-3-O-gallate induces nonapoptotic cell death in leukemia cells independent of the 67 kDa laminin receptor” (2011):
The source made the active and inactive calls. The rule behind the calls is not given here.

Columns and labels:
HL-60 [1] = assay: Induction of apoptosis in human HL60 cells assessed as intracellular caspase-3 activation after 48 hrs (reference value: 1.3 %); format: functional
Raji [2] = assay: Induction of apoptosis in human Raji cells assessed as necrotic cells at 10 uM after 6 hrs by measuring phosphatidylserine translocation using annexin V-FITC/propidium iodide staining by FACS (reference value: 3.4 %); format: functional
Raji [3] = assay: Growth inhibition against human Raji cells assessed as cell viability at 10 uM after 48 hrs by trypan blue based microscopic analysis in presence of superoxide dismutase; format: functional
Procedure, shortened: (§1)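 Raji cells were seeded at 1 × 10^5 cells/mL and HL60 at 5 × 10^4 cells/mL. Medium held SOD (5 U/mL), catalase (30 U/mL) or both, plus 10 μM EGCG, for 48 h. Viable cells counted after trypan blue by hemacytometer; growth rate relative to untreated. Means ± SD of more than three experiments in triplicate wells.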

Raji [4] = assay: Cell cycle arrest in human Raji cells by assessed as accumulation at subG1 phase at 10 uM using propidium iodide staining by flow cytometry in presence of superoxide dismutase and catalase; format: functional
Procedure, shortened: (§2)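 Cells treated with 10 μM EGCG for 48 h, with or without SOD (5 U/mL) plus catalase (30 U/mL) in the medium. Harvested cells permeabilised in PBS with 0.1% Triton X-100 for 5 min on ice, stained with propidium iodide (50 μg/mL), and analysed by flow cytometry for sub-G1 fraction.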

Raji [5] = assay: Induction of apoptosis in human Raji cells assessed as late apoptotic or secondary necrotic cells at 10 uM after 6 hrs by measuring phosphatidylserine translocation using annexin V-FITC/propidium iodide staining by FACS (reference value: 2.2 %); format: functional
UT7 = assay: Cytotoxicity against human UT7 cells assessed as cell growth inhibition at 10 uM after 7 days by trypan blue based microscopic analysis; format: functional
Procedure, shortened: (§3)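 Cells seeded at 2 × 10^3 cells/mL in culture medium with 1 nM–10 μM compound and cultured 7 days. HL60 and Raji were grown in RPMI 1640, K562 in F-12, UT-7 in IMDM with TPO 10 ng/mL; all media had 10% heat-inactivated FBS, 37 °C, 5% CO2. Viable trypan blue-excluding cells counted by hemacytometer; growth rate = viable treated/viable untreated. Means ± SD.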

Raji [6] = assay: Induction of apoptosis in human Raji cells assessed as intracellular caspase-3 activation after 48 hrs (reference value: 3.4 %); format: functional
HL-60 [7] = assay: Growth inhibition against human HL60 cells assessed as cell viability at 10 uM after 48 hrs by trypan blue based microscopic analysis in presence of superoxide dismutase and catalase; format: functional; procedure, shortened: as §1
Raji [8] = assay: Induction of apoptosis in human Raji cells assessed as early apoptotic cells at 10 uM after 12 hrs by measuring phosphatidylserine translocation using annexin V-FITC/propidium iodide staining by FACS (reference value: 3.7 %); format: functional
HL-60 [9] = assay: Induction of intracellular reactive oxygen species production in human HL60 cells at 10 uM after 1 to 3 hrs by flow cytometry; format: functional, cell-based
Procedure, shortened: (§4)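 Cells treated with 10 μM EGCG for 1 and 3 h. Then 1 × 10^5 cells stained with 5 μM H2-DCFDA for 25 min at 37 °C, washed and resuspended in PBS. Oxidised-probe fluorescence read by flow cytometry. Means ± SD of more than three separate experiments.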

K562 [10] = assay: Induction of intracellular reactive oxygen species production in human K562 cells at 10 uM after 1 to 3 hrs by flow cytometry; format: functional, cell-based; procedure, shortened: as §4
HL-60 [11] = assay: Cell cycle arrest in human HL60 cells by assessed as accumulation at subG1 phase at 10 uM using propidium iodide staining by flow cytometry in presence of superoxide dismutase and catalase; format: functional; procedure, shortened: as §2
Raji [12] = assay: Induction of apoptosis in human Raji cells assessed as late apoptotic or secondary necrotic cells at 10 uM after 24 hrs by measuring phosphatidylserine translocation using annexin V-FITC/propidium iodide staining by FACS (reference value: 2.2 %); format: functional
HL-60 [13] = assay: Cell cycle arrest in human HL60 cells by assessed as accumulation at subG1 phase at 10 uM using propidium iodide staining by flow cytometry; format: functional; procedure, shortened: as §2
Raji [14] = assay: Induction of myeloperoxidase expression in human Raji cells after 24 hrs by flow cytometry; format: functional
Procedure, shortened: (§5)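 Untreated cells seeded at 1 × 10^5 cells/mL and grown 24 h. Fixed/permeabilised with Cytofix/Cytoperm for 20 min on ice. Stained with mouse anti-MPO mAb (1% v/v) for 1 h at room temperature, then goat anti-mouse IgG-FITC (1% v/v) for 1 h in the dark. Basal intracellular MPO read by flow cytometry.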

K562 [15] = assay: Induction of myeloperoxidase expression in human K562 cells after 24 hrs by flow cytometry; format: functional; procedure, shortened: as §5
Raji [16] = assay: Induction of apoptosis in human Raji cells assessed as necrotic cells at 10 uM by measuring phosphatidylserine translocation using annexin V-FITC/propidium iodide staining by FACS; format: functional, cell-based; conditions: TDE = time-dependent effect
HL-60 [17] = assay: Induction of apoptosis in human HL60 cells assessed as intracellular caspase-3 activation after 24 hrs (reference value: 1.3 %); format: functional
Raji [18] = assay: Growth inhibition against human Raji cells assessed as cell viability at 10 uM preincubated with N-acetyl-L-cysteine for 30 mins measured after 48 hrs by trypan blue based microscopic analysis; format: functional
Procedure, shortened: (§6)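 Cells preincubated 30 min at 37 °C with 10 mM NAC, then seeded (Raji 1 × 10^5, HL60 5 × 10^4 cells/mL) and treated with 10 μM EGCG for 48 h. Viable cells were counted after trypan blue exclusion by hemacytometer. Growth rate = viable treated/viable untreated cells. Means ± SD of more than three experiments in triplicate wells.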

HL-60 [19] = assay: Induction of 67 kDa laminin receptor expression in human HL60 cells after 24 hrs by flow cytometry analysis; format: functional, cell-based
Procedure, shortened: (§7)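 Untreated cells seeded at 1 × 10^5 cells/mL and grown 24 h. Harvested cells labelled with mouse anti-67 LR IgM in 0.5% BSA/PBS for 1 h on ice, then anti-mouse IgM-FITC for 30 min at 4 °C in the dark. Read by flow cytometry.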

Raji [20] = assay: Growth inhibition against human Raji cells assessed as cell viability at 10 uM after 48 hrs by trypan blue based microscopic analysis in presence of catalase; format: functional; procedure, shortened: as §1
Raji [21] = assay: Induction of apoptosis in human Raji cells assessed as late apoptotic or secondary necrotic cells at 10 uM after 12 hrs by measuring phosphatidylserine translocation using annexin V-FITC/propidium iodide staining by FACS (reference value: 2.2 %); format: functional
Raji [22] = assay: Induction of apoptosis in human Raji cells assessed as early apoptotic cells at 10 uM after 24 hrs by measuring phosphatidylserine translocation using annexin V-FITC/propidium iodide staining by FACS (reference value: 3.7 %); format: functional
HL-60 [23] = assay: Growth inhibition against human HL60 cells assessed as cell viability at 10 uM preincubated with N-acetyl-L-cysteine for 30 mins measured after 48 hrs by trypan blue based microscopic analysis; format: functional; procedure, shortened: as §6
HL-60 [24] = assay: Cytotoxicity against human HL60 cells assessed as cell growth inhibition after 7 days by trypan blue based microscopic analysis; format: functional; procedure, shortened: as §3
Raji [25] = assay: Cell cycle arrest in human Raji cells by assessed as accumulation at subG1 phase at 10 uM using propidium iodide staining by flow cytometry; format: functional; procedure, shortened: as §2
HL-60 [26] = assay: Induction of myeloperoxidase expression in human HL60 cells after 24 hrs by flow cytometry; format: functional; procedure, shortened: as §5
K562 [27] = assay: Cytotoxicity against human K562 cells assessed as cell growth inhibition at 10 uM after 7 days by trypan blue based microscopic analysis; format: functional; procedure, shortened: as §3
Raji [28] = assay: Growth inhibition against human Raji cells assessed as cell viability at 10 uM after 48 hrs by trypan blue based microscopic analysis in presence of superoxide dismutase and catalase; format: functional; procedure, shortened: as §1
HL-60 [29] = assay: Growth inhibition against human HL60 cells assessed as cell viability at 10 uM after 24 hrs by trypan blue based microscopic analysis; format: functional
K562 [30] = assay: Induction of 67 kDa laminin receptor expression in human K562 cells after 24 hrs by flow cytometry analysis; format: functional, cell-based; procedure, shortened: as §7
Raji [31] = assay: Induction of apoptosis in human Raji cells assessed as intracellular caspase-3 activation after 24 hrs (reference value: 3.4 %); format: functional
HL-60 [32] = assay: Growth inhibition against human HL60 cells assessed as cell viability at 10 uM after 48 hrs by trypan blue based microscopic analysis in presence of catalase; format: functional; procedure, shortened: as §1
Raji [33] = assay: Induction of apoptosis in human Raji cells assessed as early apoptotic cells at 10 uM after 6 hrs by measuring phosphatidylserine translocation using annexin V-FITC/propidium iodide staining by FACS (reference value: 3.7 %); format: functional
Raji [34] = assay: Growth inhibition against human Raji cells assessed as cell viability at 10 uM after 24 hrs by trypan blue based microscopic analysis; format: functional
Raji [35] = assay: Induction of intracellular reactive oxygen species production in human Raji cells at 10 uM after 1 to 3 hrs by flow cytometry; format: functional, cell-based; procedure, shortened: as §4
Raji [36] = assay: Cytotoxicity against human Raji cells assessed as cell growth inhibition after 7 days by trypan blue based microscopic analysis; format: functional; procedure, shortened: as §3
Raji [37] = assay: Induction of apoptosis in human Raji cells assessed as necrotic cells at 10 uM after 24 hrs by measuring phosphatidylserine translocation using annexin V-FITC/propidium iodide staining by FACS (reference value: 3.4 %); format: functional
Raji [38] = assay: Induction of apoptosis in human Raji cells assessed as necrotic cells at 10 uM after 12 hrs by measuring phosphatidylserine translocation using annexin V-FITC/propidium iodide staining by FACS (reference value: 3.4 %); format: functional
HL-60 [39] = assay: Growth inhibition against human HL60 cells assessed as cell viability at 10 uM after 48 hrs by trypan blue based microscopic analysis in presence of superoxide dismutase; format: functional; procedure, shortened: as §1

O=C(O[C@@H]1Cc2c(O)cc(O)cc2O[C@@H]1c1cc(O)c(O)c(O)c1)c1cc(O)c(O)c(O)c1 [EPIGALOCATECHIN GALLATE]
Activity (HL-60 [1]): 4.2%
Activity (Raji [2]): 5.3%
growth inhibition (GI) (Raji [3]): Active
Activity (Raji [4]): 5.9%
Activity (Raji [5]): 4.5%
growth inhibition (GI) (UT7): inactive
Activity (Raji [6]): 5.4%
growth inhibition (GI) (HL-60 [7]): inactive
Activity (Raji [8]): 7.7%
Activity (HL-60 [9]): inactive
Activity (K562 [10]): inactive
Activity (HL-60 [11]): 2.6%
Activity (Raji [12]): 13%
Activity (HL-60 [13]): 45.9%
Activity (Raji [14]): 4.5%
Activity (K562 [15]): 14.3%
Activity (Raji [16]): tde
Activity (HL-60 [17]): 2.7%
growth inhibition (GI) (Raji [18]): Active
Activity (HL-60 [19]): Active
growth inhibition (GI) (Raji [20]): Active
Activity (Raji [21]): 7.8%
Activity (Raji [22]): 8.5%
growth inhibition (GI) (HL-60 [23]): Active
growth inhibition (GI) (HL-60 [24]): Dose-dependent effect
Activity (Raji [25]): 3.8%
Activity (HL-60 [26]): 49.2%
growth inhibition (GI) (K562 [27]): inactive
growth inhibition (GI) (Raji [28]): inactive
Activity (HL-60 [29]): Active
Activity (K562 [30]): Active
Activity (Raji [31]): 3.5%
growth inhibition (GI) (HL-60 [32]): Active
Activity (Raji [33]): 5.1%
Activity (Raji [34]): Active
Activity (Raji [35]): inactive
growth inhibition (GI) (Raji [36]): Dose-dependent effect
Activity (Raji [37]): 14.9%
Activity (Raji [38]): 6.7%
growth inhibition (GI) (HL-60 [39]): Active
